From ChEMBL document CHEMBL1154792, “chi-Conopeptide pharmacophore development: toward a novel class of norepinephrine transporter inhibitor (Xen2174) for pain” (J Med Chem, 2009) come the findings set out here.

Each structure is given as a SMILES string. Calls of active or inactive are those of the source. No cut-off for these calls is given here. Where a SMILES comes first, the peptide text is derived from it. Bridges are numbered along the chain shown (N, C = ends). [ ]: non-standard residue; d: D form. Pro(3S-OH) = O=C(O)[C@H]1NCC[C@@H]1O; Cha = N[C@@H](CC1CCCCC1)C(=O)O; pGlu = O=C1CC[C@@H](C(=O)O)N1

Chain of Sodium-dependent noradrenaline transporter (P23975 whole entry): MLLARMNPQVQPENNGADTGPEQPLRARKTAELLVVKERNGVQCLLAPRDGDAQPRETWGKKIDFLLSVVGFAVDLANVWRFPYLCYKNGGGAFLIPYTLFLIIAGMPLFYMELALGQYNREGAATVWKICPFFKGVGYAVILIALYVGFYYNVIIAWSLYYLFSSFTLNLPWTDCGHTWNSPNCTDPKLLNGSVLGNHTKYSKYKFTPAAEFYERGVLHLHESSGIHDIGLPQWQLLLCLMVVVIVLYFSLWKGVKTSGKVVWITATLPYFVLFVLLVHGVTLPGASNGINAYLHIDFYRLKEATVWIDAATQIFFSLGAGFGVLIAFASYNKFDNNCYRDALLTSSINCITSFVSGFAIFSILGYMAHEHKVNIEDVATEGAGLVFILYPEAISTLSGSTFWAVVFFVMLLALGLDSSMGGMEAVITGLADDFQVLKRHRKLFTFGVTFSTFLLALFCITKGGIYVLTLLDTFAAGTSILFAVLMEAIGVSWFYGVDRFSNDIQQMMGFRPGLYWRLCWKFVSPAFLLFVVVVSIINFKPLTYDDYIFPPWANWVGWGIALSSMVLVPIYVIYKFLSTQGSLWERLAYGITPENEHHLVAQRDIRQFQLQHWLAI

The assay addresses Sodium-dependent noradrenaline transporter (Homo sapiens, UniProt P23975). Put plainly: Displacement of [3H]nisoxetine from human NET expressed in COS7 cells. The class given is cell-based. The settings on record: COS-7. A digest of the protocol:
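Membranes from COS-7 cells transfected with human NET were incubated with [3H]nisoxetine (4.3 nM) with or without peptide (1 nM to 100 μM, triplicate) for 1 h at RT. Filter-retained radioactivity was counted by liquid scintillation, and values are given as pIC50. Data are means of 2–5 experiments in triplicate; peptide concentration was set by calibrated HPLC at 214 nm.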
On the technique in general: In a radioligand displacement assay an active substance lowers the binding of a labelled ligand.
For the molecule `COc1ccc(C[C@@H]2NC(=O)CNC(=O)[C@@H]3CSSC[C@H](NC(=O)[C@H](CC(C)C)NC(=O)[C@H](CCCCN)NC(=O)[C@H](Cc4ccc(O)cc4)NC2=O)C(=O)N[C@@H](Cc2c[nH]c4ccccc24)C(=O)N2CC[C@H](O)[C@H]2C(=O)N[C@H](C(=O)O)CSSC[C@H](NC(=O)[C@@H](NC(=O)CNC(=O)[C@@H]2CCC(=O)N2)C(C)C)C(=O)N3)cc1` ([pGlu]GVCCGY(Me)YKLCW[Pro(3S-OH)]C-OH; disulfide 4-14, 5-11), the result was Active. As to `CC(C)C[C@H]1CC(=O)N[C@H]2CSSC[C@H](NC(=O)[C@@H](NC(=O)[C@@H](NC(=O)CNC(=O)[C@@H]3CCC(=O)N3)C(C)C)CSSC[C@@H](C(=O)O)NC(=O)[C@@H]3[C@@H](O)CCN3C(=O)[C@H](Cc3cnc[nH]3)NC2=O)C(=O)NCC(=O)N[C@@H](Cc2ccc(O)cc2)C(=O)N[C@@H](CCCCN)C(=O)N1`, the outcome was Active. For `CC(C)C[C@@H]1NC(=O)[C@H](CCCCN)NC(=O)[C@H](CC2CCCCC2)NC(=O)CNC(=O)[C@@H]2CSSC[C@H](NC1=O)C(=O)N[C@@H](Cc1cnc[nH]1)C(=O)N1CC[C@H](O)[C@H]1C(=O)N[C@H](C(=O)O)CSSC[C@H](NC(=O)[C@@H](NC(=O)CNC(=O)[C@@H]1CCC(=O)N1)C(C)C)C(=O)N2` the value was “inactive”. As for `CC(C)C[C@@H]1NC(=O)[C@H](CCCCN)NC(=O)[C@H](CCC(=O)O)NC(=O)CNC(=O)[C@@H]2CSSC[C@H](NC1=O)C(=O)N[C@@H](Cc1cnc[nH]1)C(=O)N1CC[C@H](O)[C@H]1C(=O)N[C@H](C(=O)O)CSSC[C@H](NC(=O)[C@@H](NC(=O)CNC(=O)[C@@H]1CCC(=O)N1)C(C)C)C(=O)N2`, the outcome was inactive. In the case of `CC(C)C[C@@H]1NC(=O)[C@H](CCCCN)NC(=O)[C@H](Cc2ccc(O)cc2)NC(=O)CNC(=O)[C@@H]2CSSC[C@H](NC1=O)C(=O)N[C@@H](Cc1ccco1)C(=O)N1CC[C@H](O)[C@H]1C(=O)N[C@H](C(=O)O)CSSC[C@H](NC(=O)[C@@H](NC(=O)CNC(=O)[C@@H]1CCC(=O)N1)C(C)C)C(=O)N2`, the outcome was Active. With `CC(C)C[C@@H]1NC(=O)[C@H](CCCCN)NC(=O)[C@H](Cc2ccc(O)cc2)NC(=O)CNC(=O)[C@@H]2CSSC[C@H](NC1=O)C(=O)N[C@@H](Cc1cccc3ccccc13)C(=O)N1CC[C@H](O)[C@H]1C(=O)N[C@H](C(=O)O)CSSC[C@H](NC(=O)[C@@H](NC(=O)CNC(=O)[C@@H]1CCC(=O)N1)C(C)C)C(=O)N2`, the result was Active. For `COc1ccc(C[C@H]2CC(=O)N[C@@H](CCCCN)C(=O)N[C@@H](CC(C)C)C(=O)N[C@H]3CSSC[C@H](NC(=O)[C@@H](NC(=O)[C@@H](NC(=O)CNC(=O)[C@@H]4CCC(=O)N4)C(C)C)CSSC[C@@H](C(=O)O)NC(=O)[C@@H]4[C@@H](O)CCN4C(=O)[C@H](Cc4cnc[nH]4)NC3=O)C(=O)NCC(=O)N2)cc1` the value was “inactive”; for `COc1ccc(C[C@H]2NC(=O)[C@H](Cc3cnc[nH]3)NC(=O)[C@@H]3CSSC[C@H](NC(=O)[C@@H](NC(=O)[C@@H](NC(=O)CNC(=O)[C@@H]4CCC(=O)N4)C(C)C)CSSC[C@@H](C(=O)O)NC2=O)C(=O)NCC(=O)N[C@@H](Cc2ccc(O)cc2)C(=O)N[C@@H](CCCCN)C(=O)N[C@@H](CC(C)C)C(=O)N3)cc1`, “Active”. For `CC(C)C[C@@H]1NC(=O)[C@H](CCCCN)NC(=O)[C@H](C(c2ccccc2)c2ccccc2)NC(=O)CNC(=O)[C@@H]2CSSC[C@H](NC1=O)C(=O)N[C@@H](Cc1cnc[nH]1)C(=O)N1CC[C@H](O)[C@H]1C(=O)N[C@H](C(=O)O)CSSC[C@H](NC(=O)[C@@H](NC(=O)CNC(=O)[C@@H]1CCC(=O)N1)C(C)C)C(=O)N2` the value was “inactive”; for `CC(C)C[C@@H]1NC(=O)[C@H](CCCCN)NC(=O)[C@H](Cc2c[nH]c3ccccc23)NC(=O)CNC(=O)[C@@H]2CSSC[C@H](NC1=O)C(=O)N[C@@H](Cc1cnc[nH]1)C(=O)N1CC[C@H](O)[C@H]1C(=O)N[C@H](C(=O)O)CSSC[C@H](NC(=O)[C@@H](NC(=O)CNC(=O)[C@@H]1CCC(=O)N1)C(C)C)C(=O)N2`, “inactive”. For `CC(C)C[C@@H]1NC(=O)CNC(=O)[C@@H]2CSSC[C@H](NC(=O)[C@H](CC(C)C)NC(=O)[C@H](CCCCN)NC1=O)C(=O)N[C@@H](Cc1cnc[nH]1)C(=O)N1CC[C@H](O)[C@H]1C(=O)N[C@H](C(=O)O)CSSC[C@H](NC(=O)[C@@H](NC(=O)CNC(=O)[C@@H]1CCC(=O)N1)C(C)C)C(=O)N2` ([pGlu]GVCCGLKLCH[Pro(3S-OH)]C-OH; disulfide 4-13, 5-10) the value was “inactive”; for `CC(C)C[C@@H]1NC(=O)[C@H](CCCCN)NC(=O)[C@H](Cc2ccc(O)cc2)NC(=O)CNC(=O)[C@@H]2CSSC[C@H](NC1=O)C(=O)N[C@@H](Cc1cnc[nH]1)C(=O)N1CC[C@H](O)[C@H]1C(=O)N[C@@H](C(=O)O)CSSC[C@@H](NC(=O)[C@@H](NC(=O)CNC(=O)[C@@H]1CCC(=O)N1)C(C)C)C(=O)N2`, “Active”; for `COc1ccc(C[C@@H]2NC(=O)CNC(=O)[C@@H]3CSSC[C@H](NC(=O)[C@H](CC4CCCCC4)NC(=O)[C@H](CCCCN)NC(=O)[C@H](Cc4ccc(O)cc4)NC2=O)C(=O)N[C@@H](Cc2c[nH]c4ccccc24)C(=O)N2CC[C@H](O)[C@H]2C(=O)N[C@H](C(=O)O)CSSC[C@H](NC(=O)[C@@H](NC(=O)CNC(=O)[C@@H]2CCC(=O)N2)C(C)C)C(=O)N3)cc1` ([pGlu]GVCCGY(Me)YK[Cha]CW[Pro(3S-OH)]C-OH; disulfide 4-14, 5-11), “Active”. `CC(C)C[C@@H]1NC(=O)[C@H](CCCCN)NC(=O)[C@H](CO)NC(=O)CNC(=O)[C@@H]2CSSC[C@H](NC1=O)C(=O)N[C@@H](Cc1cnc[nH]1)C(=O)N1CC[C@H](O)[C@H]1C(=O)N[C@H](C(=O)O)CSSC[C@H](NC(=O)[C@@H](NC(=O)CNC(=O)[C@@H]1CCC(=O)N1)C(C)C)C(=O)N2` ([pGlu]GVCCGSKLCH[Pro(3S-OH)]C-OH; disulfide 4-13, 5-10): the result was inactive. For `COc1ccc(C[C@@H]2NC(=O)CNC(=O)[C@@H]3CSSC[C@H](NC(=O)[C@H](CC(C)C)NC(=O)[C@H](CCCCN)NC2=O)C(=O)N[C@@H](Cc2cnc[nH]2)C(=O)N2CC[C@H](O)[C@H]2C(=O)N[C@H](C(=O)O)CSSC[C@H](NC(=O)[C@@H](NC(=O)CNC(=O)[C@@H]2CCC(=O)N2)C(C)C)C(=O)N3)cc1` the value was “Active”. Next, `CC(C)C[C@@H]1NC(=O)[C@H](CCCCN)NC(=O)[C@@H](Cc2ccc(O)cc2)NC(=O)CNC(=O)[C@@H]2CSSC[C@H](NC1=O)C(=O)N[C@@H](Cc1cnc[nH]1)C(=O)N1CC[C@H](O)[C@H]1C(=O)N[C@H](C(=O)O)CSSC[C@H](NC(=O)[C@@H](NC(=O)CNC(=O)[C@@H]1CCC(=O)N1)C(C)C)C(=O)N2`: “inactive”. For `CC(C)C[C@@H]1NC(=O)[C@H](CCCCN)NC(=O)[C@H](Cc2ccc(O)cc2)NC(=O)CNC(=O)[C@@H]2CSSC[C@H](NC1=O)C(=O)N[C@@H](Cc1cnc[nH]1)C(=O)N1CC[C@H](O)[C@H]1C(=O)N[C@@H](C(=O)O)CSSC[C@H](NC(=O)[C@@H](NC(=O)CNC(=O)[C@@H]1CCC(=O)N1)C(C)C)C(=O)N2` the value was “inactive”; for `CC(C)C[C@@H]1NC(=O)[C@H](CCCCN)NC(=O)[C@H](Cc2ccc(O)cc2)NC(=O)CNC(=O)[C@H]2CSSC[C@@H](NC1=O)C(=O)N[C@@H](Cc1cnc[nH]1)C(=O)N1CC[C@H](O)[C@H]1C(=O)N[C@@H](C(=O)O)CSSC[C@@H](NC(=O)[C@@H](NC(=O)CNC(=O)[C@@H]1CCC(=O)N1)C(C)C)C(=O)N2`, “inactive”.
